From ChEMBL document CHEMBL2417369, “Synthesis and evaluation of heteroaryl substituted diazaspirocycles as scaffolds to probe the ATP-binding site of protein kinases” (Bioorg Med Chem, 2013)

Assays:
[1] = molecular target: T1, Aurora kinase A (Homo sapiens) (UniProt O14965); assay: Inhibition of AURA (unknown origin) at 30 uM by microfluidic mobility shift assay relative to control
T1 sequence (whole entry): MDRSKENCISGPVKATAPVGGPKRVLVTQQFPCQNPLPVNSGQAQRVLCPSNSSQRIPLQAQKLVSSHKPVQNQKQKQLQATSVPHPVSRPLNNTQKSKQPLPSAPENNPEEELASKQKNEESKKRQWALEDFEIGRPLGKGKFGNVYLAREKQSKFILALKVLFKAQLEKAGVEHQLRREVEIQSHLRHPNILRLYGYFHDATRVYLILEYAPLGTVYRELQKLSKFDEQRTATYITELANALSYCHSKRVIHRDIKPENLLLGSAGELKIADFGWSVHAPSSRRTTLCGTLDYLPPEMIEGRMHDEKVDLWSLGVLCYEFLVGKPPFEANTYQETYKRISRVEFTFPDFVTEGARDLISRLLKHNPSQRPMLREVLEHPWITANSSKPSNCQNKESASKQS
Summary of the method: (§1)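 Single-point screen in a 24-enzyme kinase panel using a microfluidic assay. Each compound was tested at […] with ATP at roughly the Km for each enzyme. The pan-AGC inhibitor H-89 served as an internal control on every plate.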

[2] = molecular target: T2, Serine/threonine-protein kinase D2 (Homo sapiens) (UniProt Q9BZL6); assay: Inhibition of PKD2 (unknown origin) at 30 uM by microfluidic mobility shift assay relative to control; summary of the method: as §1
T2 sequence (whole entry): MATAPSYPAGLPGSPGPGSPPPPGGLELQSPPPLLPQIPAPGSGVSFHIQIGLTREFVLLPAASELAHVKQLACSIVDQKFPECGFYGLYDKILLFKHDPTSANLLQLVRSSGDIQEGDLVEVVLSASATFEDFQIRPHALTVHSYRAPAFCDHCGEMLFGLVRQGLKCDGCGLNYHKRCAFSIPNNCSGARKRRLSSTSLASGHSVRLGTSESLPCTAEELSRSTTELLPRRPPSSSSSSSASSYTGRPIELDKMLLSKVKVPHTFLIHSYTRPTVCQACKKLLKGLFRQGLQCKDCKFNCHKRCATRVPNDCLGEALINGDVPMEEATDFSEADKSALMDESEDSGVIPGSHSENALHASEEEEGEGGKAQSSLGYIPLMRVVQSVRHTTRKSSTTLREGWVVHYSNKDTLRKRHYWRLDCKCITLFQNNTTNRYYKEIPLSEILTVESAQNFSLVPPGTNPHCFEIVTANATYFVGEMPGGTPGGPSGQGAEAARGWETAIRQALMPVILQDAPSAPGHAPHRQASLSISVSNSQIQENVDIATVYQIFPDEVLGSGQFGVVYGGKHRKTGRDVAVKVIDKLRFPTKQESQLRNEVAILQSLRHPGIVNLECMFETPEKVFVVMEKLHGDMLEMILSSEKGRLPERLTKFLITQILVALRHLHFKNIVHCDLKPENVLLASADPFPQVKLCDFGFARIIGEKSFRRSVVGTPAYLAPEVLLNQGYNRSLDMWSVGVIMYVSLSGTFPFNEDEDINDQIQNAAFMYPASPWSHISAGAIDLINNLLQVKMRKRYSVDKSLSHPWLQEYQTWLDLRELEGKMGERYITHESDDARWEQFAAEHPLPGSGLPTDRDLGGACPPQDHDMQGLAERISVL

[3] = molecular target: MAP kinase-activated protein kinase 2 (Homo sapiens) (UniProt P49137); assay: Inhibition of MK2 (unknown origin) at 30 uM by microfluidic mobility shift assay relative to control; summary of the method: as §1
MAP kinase-activated protein kinase 2 (Homo sapiens), sequence (P49137 whole entry, looked up): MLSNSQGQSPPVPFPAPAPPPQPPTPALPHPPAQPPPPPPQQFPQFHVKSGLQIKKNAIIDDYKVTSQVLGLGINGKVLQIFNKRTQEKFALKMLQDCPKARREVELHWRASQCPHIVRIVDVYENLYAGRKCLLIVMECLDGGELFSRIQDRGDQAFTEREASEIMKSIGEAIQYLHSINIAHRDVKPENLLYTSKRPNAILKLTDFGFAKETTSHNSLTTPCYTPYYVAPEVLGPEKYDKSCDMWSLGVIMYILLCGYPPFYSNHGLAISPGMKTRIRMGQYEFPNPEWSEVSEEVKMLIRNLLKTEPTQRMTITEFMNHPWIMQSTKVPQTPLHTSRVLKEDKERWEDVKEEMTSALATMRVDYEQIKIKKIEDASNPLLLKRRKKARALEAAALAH

[4] = molecular target: Ribosomal protein S6 kinase alpha-5 (Homo sapiens, UniProt O75582); assay: Inhibition of MSK1 (unknown origin) at 30 uM by microfluidic mobility shift assay relative to control; summary of the method: as §1
Ribosomal protein S6 kinase alpha-5, sequence (O75582 whole entry, looked up): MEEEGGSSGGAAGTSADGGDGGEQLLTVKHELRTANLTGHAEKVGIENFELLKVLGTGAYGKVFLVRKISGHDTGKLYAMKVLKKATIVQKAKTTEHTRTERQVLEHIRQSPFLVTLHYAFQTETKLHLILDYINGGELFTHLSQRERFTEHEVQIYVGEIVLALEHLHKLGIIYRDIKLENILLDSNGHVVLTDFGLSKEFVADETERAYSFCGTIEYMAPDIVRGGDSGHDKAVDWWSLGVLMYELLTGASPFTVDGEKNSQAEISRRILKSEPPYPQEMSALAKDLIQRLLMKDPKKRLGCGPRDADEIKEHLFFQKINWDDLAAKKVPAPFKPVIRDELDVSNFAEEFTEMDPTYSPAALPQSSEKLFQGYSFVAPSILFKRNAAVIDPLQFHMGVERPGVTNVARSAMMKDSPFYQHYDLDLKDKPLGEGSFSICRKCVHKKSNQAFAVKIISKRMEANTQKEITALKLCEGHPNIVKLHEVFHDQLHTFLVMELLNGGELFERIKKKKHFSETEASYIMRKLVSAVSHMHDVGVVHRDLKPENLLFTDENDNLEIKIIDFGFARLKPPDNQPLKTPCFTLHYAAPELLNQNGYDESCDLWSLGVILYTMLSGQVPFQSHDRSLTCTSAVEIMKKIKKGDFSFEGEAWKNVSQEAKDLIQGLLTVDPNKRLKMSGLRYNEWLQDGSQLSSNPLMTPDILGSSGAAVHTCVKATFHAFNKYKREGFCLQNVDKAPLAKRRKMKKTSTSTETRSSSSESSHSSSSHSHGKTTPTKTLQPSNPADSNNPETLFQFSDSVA

[5] = molecular target: Tyrosine-protein kinase HCK (Homo sapiens) (UniProt P08631); assay: Inhibition of HCK (unknown origin) at 30 uM by microfluidic mobility shift assay relative to control
Tyrosine-protein kinase HCK (Homo sapiens), sequence (P08631 2-526 limits assumed): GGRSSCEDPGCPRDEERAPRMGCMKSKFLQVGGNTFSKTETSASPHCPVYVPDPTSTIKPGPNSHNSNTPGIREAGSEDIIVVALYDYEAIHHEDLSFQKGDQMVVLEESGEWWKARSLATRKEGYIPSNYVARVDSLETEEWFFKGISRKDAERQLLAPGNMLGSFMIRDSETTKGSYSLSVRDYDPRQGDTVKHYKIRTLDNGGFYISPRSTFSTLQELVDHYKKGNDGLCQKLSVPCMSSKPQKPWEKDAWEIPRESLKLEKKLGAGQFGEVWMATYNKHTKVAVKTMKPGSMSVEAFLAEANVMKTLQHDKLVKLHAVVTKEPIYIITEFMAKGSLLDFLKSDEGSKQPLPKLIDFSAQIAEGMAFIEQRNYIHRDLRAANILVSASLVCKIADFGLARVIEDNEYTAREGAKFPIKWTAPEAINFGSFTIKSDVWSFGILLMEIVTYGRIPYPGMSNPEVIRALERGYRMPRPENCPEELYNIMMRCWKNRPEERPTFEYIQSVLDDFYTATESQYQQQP
Summary of the method: (§2)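 Single-point screen at 30 µM test compound across a 24-kinase panel in a microfluidic assay format. ATP was set near each enzyme's Km,[ATP]. […] The pan-AGC inhibitor H-89 served as an internal control on every assay plate.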

[6] = molecular target: T3, Mitogen-activated protein kinase 12 (Homo sapiens) (UniProt P53778); assay: Inhibition of p38gamma (unknown origin) at 30 uM by microfluidic mobility shift assay relative to control
T3 sequence (whole entry): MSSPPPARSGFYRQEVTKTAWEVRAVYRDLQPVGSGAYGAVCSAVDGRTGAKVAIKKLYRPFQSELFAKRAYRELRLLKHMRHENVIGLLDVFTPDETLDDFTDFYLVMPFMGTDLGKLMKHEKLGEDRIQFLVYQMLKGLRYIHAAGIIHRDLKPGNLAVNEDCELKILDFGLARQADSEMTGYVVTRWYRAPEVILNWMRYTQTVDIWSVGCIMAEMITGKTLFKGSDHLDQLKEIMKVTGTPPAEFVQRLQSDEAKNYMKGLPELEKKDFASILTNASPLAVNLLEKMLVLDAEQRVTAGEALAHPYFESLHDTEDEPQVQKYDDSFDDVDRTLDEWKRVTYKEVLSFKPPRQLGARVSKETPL
Summary of the method: (§3)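 Single-point screen against a 24-kinase panel in a commercial microfluidic assay format. Compounds were tested at 30 µM, with ATP at approximately the Km,[ATP] of each enzyme. H-89 was included on each assay plate as an internal control.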

[7] = molecular target: T4, Mitogen-activated protein kinase 13 (Homo sapiens) (UniProt O15264); assay: Inhibition of p38delta (unknown origin) at 30 uM by microfluidic mobility shift assay relative to control; summary of the method: as §3
T4 sequence (whole entry): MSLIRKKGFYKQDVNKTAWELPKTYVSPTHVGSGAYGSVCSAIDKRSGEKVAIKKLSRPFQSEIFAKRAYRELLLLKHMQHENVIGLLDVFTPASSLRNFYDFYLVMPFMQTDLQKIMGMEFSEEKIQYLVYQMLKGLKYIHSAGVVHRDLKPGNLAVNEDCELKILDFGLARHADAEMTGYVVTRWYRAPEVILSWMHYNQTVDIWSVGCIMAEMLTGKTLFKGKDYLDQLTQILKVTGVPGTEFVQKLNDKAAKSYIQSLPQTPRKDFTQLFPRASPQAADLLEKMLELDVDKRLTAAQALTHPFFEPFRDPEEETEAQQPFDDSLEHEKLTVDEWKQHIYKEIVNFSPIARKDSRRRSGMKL

[8] = molecular target: Ribosomal protein S6 kinase alpha-4 (Homo sapiens) (UniProt O75676); assay: Inhibition of MSK2 (unknown origin) at 30 uM by microfluidic mobility shift assay relative to control; summary of the method: as §2
Ribosomal protein S6 kinase alpha-4 (Homo sapiens), sequence (O75676 whole entry, looked up): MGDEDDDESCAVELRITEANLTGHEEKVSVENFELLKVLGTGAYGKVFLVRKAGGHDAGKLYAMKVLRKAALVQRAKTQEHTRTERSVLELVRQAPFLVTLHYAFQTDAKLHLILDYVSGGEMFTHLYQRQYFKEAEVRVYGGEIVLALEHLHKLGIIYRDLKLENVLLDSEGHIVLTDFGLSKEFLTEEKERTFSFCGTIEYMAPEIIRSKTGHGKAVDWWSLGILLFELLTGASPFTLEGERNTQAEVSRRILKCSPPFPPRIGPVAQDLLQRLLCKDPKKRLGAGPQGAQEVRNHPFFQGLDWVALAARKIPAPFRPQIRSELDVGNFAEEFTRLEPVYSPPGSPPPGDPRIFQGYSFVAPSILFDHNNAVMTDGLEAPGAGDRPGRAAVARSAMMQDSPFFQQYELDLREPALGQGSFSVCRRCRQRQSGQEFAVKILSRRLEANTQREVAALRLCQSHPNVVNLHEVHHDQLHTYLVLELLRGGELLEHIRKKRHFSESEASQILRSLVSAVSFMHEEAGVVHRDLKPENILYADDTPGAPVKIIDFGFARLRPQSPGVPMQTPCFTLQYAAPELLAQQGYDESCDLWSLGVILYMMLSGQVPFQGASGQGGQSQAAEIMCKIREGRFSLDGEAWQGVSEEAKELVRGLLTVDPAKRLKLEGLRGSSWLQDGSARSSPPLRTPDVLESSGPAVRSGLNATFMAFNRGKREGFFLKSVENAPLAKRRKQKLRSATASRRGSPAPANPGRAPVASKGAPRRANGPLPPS

[9] = molecular target: Ribosomal protein S6 kinase alpha-3 (Homo sapiens) (UniProt P51812); assay: Inhibition of RSK2 (unknown origin) at 30 uM by microfluidic mobility shift assay relative to control; summary of the method: as §3
Ribosomal protein S6 kinase alpha-3 (Homo sapiens), sequence (P51812 whole entry): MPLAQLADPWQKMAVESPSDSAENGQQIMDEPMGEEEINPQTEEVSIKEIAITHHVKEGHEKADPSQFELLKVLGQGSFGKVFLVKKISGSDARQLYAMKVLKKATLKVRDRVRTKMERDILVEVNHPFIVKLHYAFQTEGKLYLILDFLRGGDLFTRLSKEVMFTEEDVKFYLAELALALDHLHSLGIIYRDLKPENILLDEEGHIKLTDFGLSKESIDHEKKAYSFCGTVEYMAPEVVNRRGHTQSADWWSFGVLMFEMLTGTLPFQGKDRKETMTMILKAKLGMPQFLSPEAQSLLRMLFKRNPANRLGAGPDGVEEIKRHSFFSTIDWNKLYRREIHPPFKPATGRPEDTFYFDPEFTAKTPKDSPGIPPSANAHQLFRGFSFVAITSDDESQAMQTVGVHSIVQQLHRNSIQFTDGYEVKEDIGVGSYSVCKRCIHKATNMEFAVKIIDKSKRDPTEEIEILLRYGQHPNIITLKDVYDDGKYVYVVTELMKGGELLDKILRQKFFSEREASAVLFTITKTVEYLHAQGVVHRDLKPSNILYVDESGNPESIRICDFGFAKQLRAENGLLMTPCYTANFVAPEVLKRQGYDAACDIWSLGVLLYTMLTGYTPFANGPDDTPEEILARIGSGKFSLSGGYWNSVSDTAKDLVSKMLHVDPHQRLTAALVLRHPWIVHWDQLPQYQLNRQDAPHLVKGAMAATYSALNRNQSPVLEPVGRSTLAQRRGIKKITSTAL

inhibition [5] [%] | inhibition [6] [%] | inhibition [7] [%] | inhibition [8] [%] | inhibition [9] [%] | SMILES | inhibition [1] [%] | inhibition [2] [%] | inhibition [3] [%] | inhibition [4] [%]
– | – | – | – | – | c1nc(N2CCC3(CCCCN3)CC2)c2nc[nH]c2n1 | 81 | 42 | 24 | 88
– | – | – | – | – | c1nc(N2CCC3(CCCNC3)CC2)c2nc[nH]c2n1 | 67 | 91 | 74 | 98
– | – | – | – | – | O=S(=O)(c1cccc2cnccc12)N1CCCC2(CCCNC2)C1 (stereo not drawn) | 37 | 18 | 4 | 38
– | – | – | – | – | NC1(Cc2ccccc2)CCN(S(=O)(=O)c2cccc3cnccc23)CC1 | 43 | 16 | 0 | 58
– | – | – | – | – | NC1(Cc2ccccc2)CCN(c2ncnc3[nH]cnc23)CC1 | 96 | 53 | 23 | 73
– | – | – | – | – | O=S(=O)(c1cccc2cnccc12)N1CCC2(CCCCN2)CC1 | 71 | 24 | 14 | 76
– | – | – | – | – | O=S(=O)(c1cccc2cnccc12)N1CCC2(CCCN2)CC1 | 43 | 81 | 27 | 85
– | – | – | – | – | O=S(=O)(c1cccc2cnccc12)N1CCC2(CCCNC2)CC1 | 24 | 15 | 8 | 36
– | – | – | – | – | O=S(=O)(c1cccc2cnccc12)N1CCC2(CCNC2)CC1 | 51 | 19 | 13 | 41
– | – | – | – | – | O=S(=O)(c1cccc2cnccc12)N1CCCC12CCNCC2 | 27 | 2 | 10 | 47
– | – | – | – | – | O=S(=O)(c1cccc2cnccc12)N1CCCC2(CCNCC2)C1 | 36 | 21 | 0 | 39
– | – | – | – | – | c1ccc(C2CCC3(CCN(c4ncnc5[nH]cnc45)CC3)NC2)cc1 (stereo not drawn) | 90 | 33 | 17 | 78
– | – | – | – | – | c1nc(N2CCC3(CCCCC3)CC2)c2nc[nH]c2n1 | 71 | 5 | 10 | 35
– | – | – | – | – | c1nc(N2CCC3(CCCCO3)CC2)c2nc[nH]c2n1 | 92 | 40 | 20 | 49
– | – | – | – | – | c1nc(N2CCC3(CCCN3)CC2)c2nc[nH]c2n1 | 55 | 82 | 48 | 95
– | – | – | – | – | c1nc(N2CCC3(CCCOC3)CC2)c2nc[nH]c2n1 | 67 | 17 | 15 | 45

inhibition [5] [%] | inhibition [6] [%] | inhibition [7] [%] | inhibition [8] [%] | inhibition [9] [%] | SMILES | inhibition [1] [%] | inhibition [2] [%] | inhibition [3] [%] | inhibition [4] [%]
– | – | – | – | – | c1nc(N2CCC3(CCNC3)CC2)c2nc[nH]c2n1 | 59 | 80 | 66 | 94
– | – | – | – | – | c1nc(N2CCCC23CCNCC3)c2nc[nH]c2n1 | 18 | 8 | 17 | 13
– | – | – | – | – | c1nc(N2CCCC3(CCCNC3)C2)c2nc[nH]c2n1 (stereo not drawn) | 34 | 7 | 11 | 71
– | – | – | – | – | c1nc(N2CCCC3(CCNCC3)C2)c2nc[nH]c2n1 | 70 | 55 | 19 | 89
22 | 11 | 23 | 100 | 94 | c1ccc(CC2CCNC3(CCN(c4ncnc5[nH]cnc45)CC3)C2)cc1 (racemic) | 64 | 84 | 3 | 100
– | – | – | – | – | O=C(O)C1CCC2(CCN(c3ncnc4[nH]cnc34)CC2)NC1 (racemic) | 95 | 44 | 21 | 51
– | – | – | – | – | CN(C)C(=O)C1CCC2(CCN(c3ncnc4[nH]cnc34)CC2)NC1 (racemic) | 69 | 30 | 10 | 93
– | – | – | – | – | CNC(=O)C1CCC2(CCN(c3ncnc4[nH]cnc34)CC2)NC1 (racemic) | 74 | 35 | 10 | 80
– | – | – | – | – | COC(=O)C1CCC2(CCN(c3ncnc4[nH]cnc34)CC2)NC1 (racemic) | 64 | 36 | 6 | 48
– | – | – | – | – | O=C(C1CCC2(CCN(c3ncnc4[nH]cnc34)CC2)NC1)N1CCOCC1 (racemic) | 72 | 27 | 11 | 62
– | – | – | – | – | O=S(=O)(c1cccc2cnccc12)N1CCC2(CC1)CC(O)CCN2 (racemic) | 39 | 38 | 1 | 86
– | – | – | – | – | O=S(=O)(c1cccc2cnccc12)N1CCC2(CCC(O)CN2)CC1 (racemic) | 87 | 64 | 19 | 89
– | – | – | – | – | OC1CCC2(CCN(c3ncnc4[nH]cnc34)CC2)NC1 (racemic) | 80 | 48 | 11 | 89
– | – | – | – | – | OC1CCNC2(CCN(c3ncnc4[nH]cnc34)CC2)C1 (racemic) | 63 | 23 | 8 | 93
– | – | – | – | – | OCC1CCC2(CCN(c3ncnc4[nH]cnc34)CC2)NC1 (racemic) | 84 | 45 | 22 | 88
15 | 3 | 4 | 52 | 63 | c1ccc(CC2CCC3(CCN(c4ncnc5[nH]cnc45)CC3)NC2)cc1 (racemic) | 89 | 30 | 15 | 75
